Laboratory results as given in ChEMBL document CHEMBL1138520, “Molecular and conformational determinants of pituitary adenylate cyclase-activating polypeptide (PACAP) for activation of the PAC1 receptor” (J Med Chem, 2009).
Where a SMILES comes first, the peptide text is derived from it.

Legend:
[1] = target: T1, Pituitary adenylate cyclase-activating polypeptide type I receptor (Homo sapiens, UniProt P41586); test: Agonist activity at human recombinant PAC1 receptor expressed in CHO cells assessed as PACAP38-induced calcium mobilization by FLIPR assay relative to PACAP38; format: functional, cell-based
Procedure, shortened: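 CHO cells stably expressing recombinant human PAC1, plated 24 h before assay, loaded with fluo-4 AM for 60 min at 37 °C in the dark, then rinsed into HBSS for 15 min at 37 °C. Peptide was added 18 s into a 150 s read (ex 480/em 525 nm), at final concentrations of 1 × 10-12 to 1 × 10^-5 M. Response was normalised to 1 × 10^-5 M PACAP38 on each plate. EC50 and efficacy came from nonlinear regression; 4-10 independent assays in duplicate.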
Target sequence in this assay (P41586 21-468 limits assumed): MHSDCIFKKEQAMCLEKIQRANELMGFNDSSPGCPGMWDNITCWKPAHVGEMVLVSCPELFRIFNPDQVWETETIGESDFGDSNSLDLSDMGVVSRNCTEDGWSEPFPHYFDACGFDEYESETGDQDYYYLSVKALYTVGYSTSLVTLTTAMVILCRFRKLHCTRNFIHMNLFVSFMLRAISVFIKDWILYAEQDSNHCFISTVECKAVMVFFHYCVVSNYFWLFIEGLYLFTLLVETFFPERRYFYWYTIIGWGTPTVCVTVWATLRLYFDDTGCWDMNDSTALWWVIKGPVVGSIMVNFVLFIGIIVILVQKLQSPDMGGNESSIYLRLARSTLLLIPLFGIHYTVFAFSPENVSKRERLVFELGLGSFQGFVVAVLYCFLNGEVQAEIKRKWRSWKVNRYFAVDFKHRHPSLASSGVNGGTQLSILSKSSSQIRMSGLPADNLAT

[2] = target: T1, Pituitary adenylate cyclase-activating polypeptide type I receptor; test: Displacement of [125I]Ac-PACAP27 from human recombinant PAC1 receptor expressed in CHO cells by gamma- counter; format: cell-based
Target sequence in this assay (P41586 whole entry): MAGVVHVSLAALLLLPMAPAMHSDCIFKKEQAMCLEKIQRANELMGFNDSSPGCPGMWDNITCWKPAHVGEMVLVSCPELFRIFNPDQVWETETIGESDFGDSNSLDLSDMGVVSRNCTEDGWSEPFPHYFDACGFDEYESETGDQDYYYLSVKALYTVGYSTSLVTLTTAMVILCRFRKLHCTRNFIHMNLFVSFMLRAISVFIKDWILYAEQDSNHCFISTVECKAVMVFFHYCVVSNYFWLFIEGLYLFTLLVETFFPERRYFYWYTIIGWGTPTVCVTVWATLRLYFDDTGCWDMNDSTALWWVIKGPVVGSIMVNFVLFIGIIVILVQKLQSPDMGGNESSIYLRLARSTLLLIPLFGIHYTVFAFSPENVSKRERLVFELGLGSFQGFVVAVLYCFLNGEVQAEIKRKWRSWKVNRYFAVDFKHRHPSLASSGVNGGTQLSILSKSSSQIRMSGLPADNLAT

Emax [1] [%] | IC50 [2] [nM] | Compound
87.6 |  | CC[C@H](C)[C@H](NC(=O)CNC(=O)[C@H](CC(=O)O)NC(=O)[C@H](CO)NC(=O)[C@@H](N)Cc1cncn1C)C(=O)N[C@@H](Cc1ccccc1)C(=O)N[C@H](C(=O)N[C@@H](CC(=O)O)C(=O)N[C@@H](CO)C(=O)N[C@@H](Cc1ccc(O)cc1)C(=O)N[C@@H](CO)C(=O)N[C@@H](CCCNC(=N)N)C(=O)N[C@@H](Cc1ccc(O)cc1)C(=O)N[C@@H](CCCNC(=N)N)C(=O)N[C@@H](CCCCN)C(=O)N[C@@H](CCC(N)=O)C(=O)N[C@@H](CCSC)C(=O)N[C@@H](C)C(=O)N[C@H](C(=O)N[C@@H](CCCCN)C(=O)N[C@@H](CCCCN)C(=O)N[C@@H](Cc1ccc(O)cc1)C(=O)N[C@@H](CC(C)C)C(=O)N[C@@H](C)C(=O)N[C@@H](C)C(=O)N[C@H](C(=O)N[C@@H](CC(C)C)C(=O)NCC(=O)N[C@@H](CCCCN)C(=O)N[C@@H](CCCNC(=N)N)C(=O)N[C@@H](Cc1ccc(O)cc1)C(=O)N[C@@H](CCCCN)C(=O)N[C@@H](CCC(N)=O)C(=O)N[C@@H](CCCNC(=N)N)C(=O)N[C@H](C(=O)N[C@@H](CCCCN)C(=O)N[C@@H](CC(N)=O)C(=O)N[C@@H](CCCCN)C(N)=O)C(C)C)C(C)C)C(C)C)[C@@H](C)O
91.1 |  | CC[C@H](C)[C@H](NC(=O)CNC(=O)[C@H](CC(=O)O)NC(=O)[C@H](CO)NC(=O)[C@H](Cc1cnc[nH]1)NC(C)=O)C(=O)N[C@@H](Cc1ccccc1)C(=O)N[C@H](C(=O)N[C@@H](CC(=O)O)C(=O)N[C@@H](CO)C(=O)N[C@@H](Cc1ccc(O)cc1)C(=O)N[C@@H](CO)C(=O)N[C@@H](CCCNC(=N)N)C(=O)N[C@@H](Cc1ccc(O)cc1)C(=O)N[C@@H](CCCNC(=N)N)C(=O)N[C@@H](CCCCN)C(=O)N[C@@H](CCC(N)=O)C(=O)N[C@@H](CCSC)C(=O)N[C@@H](C)C(=O)N[C@H](C(=O)N[C@@H](CCCCN)C(=O)N[C@@H](CCCCN)C(=O)N[C@@H](Cc1ccc(O)cc1)C(=O)N[C@@H](CC(C)C)C(=O)N[C@@H](C)C(=O)N[C@@H](C)C(=O)N[C@H](C(=O)N[C@@H](CC(C)C)C(=O)NCC(=O)N[C@@H](CCCCN)C(=O)N[C@@H](CCCNC(=N)N)C(=O)N[C@@H](Cc1ccc(O)cc1)C(=O)N[C@@H](CCCCN)C(=O)N[C@@H](CCC(N)=O)C(=O)N[C@@H](CCCNC(=N)N)C(=O)N[C@H](C(=O)N[C@@H](CCCCN)C(=O)N[C@@H](CC(N)=O)C(=O)N[C@@H](CCCCN)C(N)=O)C(C)C)C(C)C)C(C)C)[C@@H](C)O
76.2 |  | CC[C@H](C)[C@@H](NC(=O)CNC(=O)[C@H](CC(=O)O)NC(=O)[C@H](CO)NC(=O)[C@@H](N)Cc1cnc[nH]1)C(=O)N[C@@H](Cc1ccccc1)C(=O)N[C@H](C(=O)N[C@@H](CC(=O)O)C(=O)N[C@@H](CO)C(=O)N[C@@H](Cc1ccc(O)cc1)C(=O)N[C@@H](CO)C(=O)N[C@@H](CCCNC(=N)N)C(=O)N[C@@H](Cc1ccc(O)cc1)C(=O)N[C@@H](CCCNC(=N)N)C(=O)N[C@@H](CCCCN)C(=O)N[C@@H](CCC(N)=O)C(=O)N[C@@H](CCSC)C(=O)N[C@@H](C)C(=O)N[C@H](C(=O)N[C@@H](CCCCN)C(=O)N[C@@H](CCCCN)C(=O)N[C@@H](Cc1ccc(O)cc1)C(=O)N[C@@H](CC(C)C)C(=O)N[C@@H](C)C(=O)N[C@@H](C)C(=O)N[C@H](C(=O)N[C@@H](CC(C)C)C(=O)NCC(=O)N[C@@H](CCCCN)C(=O)N[C@@H](CCCNC(=N)N)C(=O)N[C@@H](Cc1ccc(O)cc1)C(=O)N[C@@H](CCCCN)C(=O)N[C@@H](CCC(N)=O)C(=O)N[C@@H](CCCNC(=N)N)C(=O)N[C@H](C(=O)N[C@@H](CCCCN)C(=O)N[C@@H](CC(N)=O)C(=O)N[C@@H](CCCCN)C(N)=O)C(C)C)C(C)C)C(C)C)[C@@H](C)O
82.6 |  | CC[C@H](C)[C@H](NC(=O)CNC(=O)[C@H](CC(=O)O)NC(=O)[C@H](CO)NC(=O)[C@H](C)N)C(=O)N[C@@H](Cc1ccccc1)C(=O)N[C@H](C(=O)N[C@@H](CC(=O)O)C(=O)N[C@@H](CO)C(=O)N[C@@H](Cc1ccc(O)cc1)C(=O)N[C@@H](CO)C(=O)N[C@@H](CCCNC(=N)N)C(=O)N[C@@H](Cc1ccc(O)cc1)C(=O)N[C@@H](CCCNC(=N)N)C(=O)N[C@@H](CCCCN)C(=O)N[C@@H](CCC(N)=O)C(=O)N[C@@H](CCSC)C(=O)N[C@@H](C)C(=O)N[C@H](C(=O)N[C@@H](CCCCN)C(=O)N[C@@H](CCCCN)C(=O)N[C@@H](Cc1ccc(O)cc1)C(=O)N[C@@H](CC(C)C)C(=O)N[C@@H](C)C(=O)N[C@@H](C)C(=O)N[C@H](C(=O)N[C@@H](CC(C)C)C(=O)NCC(=O)N[C@@H](CCCCN)C(=O)N[C@@H](CCCNC(=N)N)C(=O)N[C@@H](Cc1ccc(O)cc1)C(=O)N[C@@H](CCCCN)C(=O)N[C@@H](CCC(N)=O)C(=O)N[C@@H](CCCNC(=N)N)C(=O)N[C@H](C(=O)N[C@@H](CCCCN)C(=O)N[C@@H](CC(N)=O)C(=O)N[C@@H](CCCCN)C(N)=O)C(C)C)C(C)C)C(C)C)[C@@H](C)O (H-ASDGIFTDSYSRYRKQMAVKKYLAAVLGKRYKQRVKNK-NH2)
63.3 |  | CC[C@H](C)[C@H](NC(=O)CNC(=O)[C@H](CC(=O)O)NC(=O)[C@H](CO)NC(=O)[C@@H](N)Cc1cnc[nH]1)C(=O)N[C@@H](Cc1ccccc1)C(=O)N[C@@H](C(=O)N[C@@H](CC(=O)O)C(=O)N[C@@H](CO)C(=O)N[C@@H](Cc1ccc(O)cc1)C(=O)N[C@@H](CO)C(=O)N[C@@H](CCCNC(=N)N)C(=O)N[C@@H](Cc1ccc(O)cc1)C(=O)N[C@@H](CCCNC(=N)N)C(=O)N[C@@H](CCCCN)C(=O)N[C@@H](CCC(N)=O)C(=O)N[C@@H](CCSC)C(=O)N[C@@H](C)C(=O)N[C@H](C(=O)N[C@@H](CCCCN)C(=O)N[C@@H](CCCCN)C(=O)N[C@@H](Cc1ccc(O)cc1)C(=O)N[C@@H](CC(C)C)C(=O)N[C@@H](C)C(=O)N[C@@H](C)C(=O)N[C@H](C(=O)N[C@@H](CC(C)C)C(=O)NCC(=O)N[C@@H](CCCCN)C(=O)N[C@@H](CCCNC(=N)N)C(=O)N[C@@H](Cc1ccc(O)cc1)C(=O)N[C@@H](CCCCN)C(=O)N[C@@H](CCC(N)=O)C(=O)N[C@@H](CCCNC(=N)N)C(=O)N[C@H](C(=O)N[C@@H](CCCCN)C(=O)N[C@@H](CC(N)=O)C(=O)N[C@@H](CCCCN)C(N)=O)C(C)C)C(C)C)C(C)C)[C@@H](C)O
 | 122 | CC[C@@H](C)[C@@H](NC(=O)CNC(=O)[C@H](CC(=O)O)NC(=O)[C@H](CO)NC(=O)[C@@H](N)Cc1cnc[nH]1)C(=O)N[C@@H](Cc1ccccc1)C(=O)N[C@H](C(=O)N[C@@H](CC(=O)O)C(=O)N[C@@H](CO)C(=O)N[C@@H](Cc1ccc(O)cc1)C(=O)N[C@@H](CO)C(=O)N[C@@H](CCCNC(=N)N)C(=O)N[C@@H](Cc1ccc(O)cc1)C(=O)N[C@@H](CCCNC(=N)N)C(=O)N[C@@H](CCCCN)C(=O)N[C@@H](CCC(N)=O)C(=O)N[C@@H](CCSC)C(=O)N[C@@H](C)C(=O)N[C@H](C(=O)N[C@@H](CCCCN)C(=O)N[C@@H](CCCCN)C(=O)N[C@@H](Cc1ccc(O)cc1)C(=O)N[C@@H](CC(C)C)C(=O)N[C@@H](C)C(=O)N[C@@H](C)C(=O)N[C@H](C(=O)N[C@@H](CC(C)C)C(=O)NCC(=O)N[C@@H](CCCCN)C(=O)N[C@@H](CCCNC(=N)N)C(=O)N[C@@H](Cc1ccc(O)cc1)C(=O)N[C@@H](CCCCN)C(=O)N[C@@H](CCC(N)=O)C(=O)N[C@@H](CCCNC(=N)N)C(=O)N[C@H](C(=O)N[C@@H](CCCCN)C(=O)N[C@@H](CC(N)=O)C(=O)N[C@@H](CCCCN)C(N)=O)C(C)C)C(C)C)C(C)C)[C@@H](C)O
